Test results taken from ChEMBL document CHEMBL5042469, “Unique Molecular Interaction with the Histone Deacetylase 6 Catalytic Tunnel: Crystallographic and Biological Characterization of a Model Chemotype” (J Med Chem, 2021).

How the values were obtained:
[1] = molecular target: T1, Histone deacetylase 8 (Homo sapiens, UniProt Q9BY41); test: Inhibition of full length human HDAC8 using FAM-labeled acetylated peptide as substrate by electrophoretic mobility shift assay
T1 sequence (Q9BY41 whole entry): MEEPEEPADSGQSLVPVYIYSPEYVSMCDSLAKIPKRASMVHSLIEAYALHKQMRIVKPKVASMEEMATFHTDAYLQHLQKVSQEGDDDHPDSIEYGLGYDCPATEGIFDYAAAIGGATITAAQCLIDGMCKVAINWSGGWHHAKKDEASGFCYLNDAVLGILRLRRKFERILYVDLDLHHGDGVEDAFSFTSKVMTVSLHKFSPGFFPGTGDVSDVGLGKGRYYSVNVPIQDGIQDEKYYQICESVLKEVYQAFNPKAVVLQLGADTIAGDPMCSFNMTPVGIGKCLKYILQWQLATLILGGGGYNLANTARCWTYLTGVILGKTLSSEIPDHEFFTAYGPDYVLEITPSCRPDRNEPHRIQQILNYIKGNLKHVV
In short: (§1)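 Full-length human HDAC isoform enzymatic assay by electrophoretic mobility shift, using a FAM-labelled acetylated peptide substrate. […] Values are the mean of duplicate experiments with 95% confidence intervals.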

[2] = molecular target: T2, Protein deacetylase HDAC6 (Homo sapiens, UniProt Q9UBN7); test: Inhibition of full length human HDAC6 using FAM-labeled acetylated peptide as substrate by electrophoretic mobility shift assay
T2 sequence (Q9UBN7 whole entry): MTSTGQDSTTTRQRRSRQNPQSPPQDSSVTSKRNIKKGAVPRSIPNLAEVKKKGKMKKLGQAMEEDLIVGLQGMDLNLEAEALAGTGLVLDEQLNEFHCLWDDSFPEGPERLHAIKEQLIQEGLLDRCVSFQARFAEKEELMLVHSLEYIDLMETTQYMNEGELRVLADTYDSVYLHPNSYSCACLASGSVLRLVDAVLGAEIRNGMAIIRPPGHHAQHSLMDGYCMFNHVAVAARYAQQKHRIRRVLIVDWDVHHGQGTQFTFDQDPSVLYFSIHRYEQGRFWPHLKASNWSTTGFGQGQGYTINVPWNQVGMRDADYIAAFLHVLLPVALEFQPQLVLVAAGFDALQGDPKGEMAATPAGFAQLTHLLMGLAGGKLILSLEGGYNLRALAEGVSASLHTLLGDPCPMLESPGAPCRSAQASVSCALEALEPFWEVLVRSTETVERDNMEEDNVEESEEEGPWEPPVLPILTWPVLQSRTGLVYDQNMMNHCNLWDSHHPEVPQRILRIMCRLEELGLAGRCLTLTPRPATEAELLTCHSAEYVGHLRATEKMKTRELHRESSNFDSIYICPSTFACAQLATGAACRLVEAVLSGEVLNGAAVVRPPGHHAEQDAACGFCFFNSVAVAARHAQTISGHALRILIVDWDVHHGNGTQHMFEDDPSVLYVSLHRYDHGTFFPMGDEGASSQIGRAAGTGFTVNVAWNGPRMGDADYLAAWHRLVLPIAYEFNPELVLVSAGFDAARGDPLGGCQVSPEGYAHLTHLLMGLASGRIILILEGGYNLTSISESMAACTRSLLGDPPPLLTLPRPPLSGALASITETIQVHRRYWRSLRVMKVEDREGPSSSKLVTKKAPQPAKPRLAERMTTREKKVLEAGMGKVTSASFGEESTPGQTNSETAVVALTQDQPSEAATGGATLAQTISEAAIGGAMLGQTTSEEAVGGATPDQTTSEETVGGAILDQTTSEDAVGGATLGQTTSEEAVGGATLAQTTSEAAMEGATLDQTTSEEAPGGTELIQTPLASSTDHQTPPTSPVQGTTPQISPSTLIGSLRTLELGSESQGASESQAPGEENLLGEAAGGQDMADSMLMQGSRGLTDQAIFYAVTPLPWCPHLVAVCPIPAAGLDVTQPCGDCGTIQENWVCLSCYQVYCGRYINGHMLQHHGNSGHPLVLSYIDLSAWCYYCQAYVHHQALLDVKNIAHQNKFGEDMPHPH

[3] = molecular target: T3, Histone deacetylase 11 (Homo sapiens, UniProt Q96DB2); test: Inhibition of full length human HDAC11 using FAM-labeled acetylated peptide as substrate by electrophoretic mobility shift assay; in short: as §1
T3 sequence (Q96DB2 whole entry): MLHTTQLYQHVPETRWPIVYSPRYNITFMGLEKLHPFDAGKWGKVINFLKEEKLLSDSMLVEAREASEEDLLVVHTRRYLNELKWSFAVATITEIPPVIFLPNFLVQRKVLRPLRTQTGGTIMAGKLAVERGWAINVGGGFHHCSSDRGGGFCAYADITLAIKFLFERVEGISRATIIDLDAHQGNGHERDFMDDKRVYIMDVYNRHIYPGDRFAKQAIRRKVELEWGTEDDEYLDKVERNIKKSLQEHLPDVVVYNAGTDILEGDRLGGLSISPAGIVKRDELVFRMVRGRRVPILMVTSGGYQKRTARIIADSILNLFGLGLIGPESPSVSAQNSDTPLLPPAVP

[4] = molecular target: Histone deacetylase 3 (Homo sapiens, UniProt O15379); test: Inhibition of full length human HDAC3 using FAM-labeled acetylated peptide as substrate by electrophoretic mobility shift assay; in short: as §1
Histone deacetylase 3, sequence (O15379 whole entry): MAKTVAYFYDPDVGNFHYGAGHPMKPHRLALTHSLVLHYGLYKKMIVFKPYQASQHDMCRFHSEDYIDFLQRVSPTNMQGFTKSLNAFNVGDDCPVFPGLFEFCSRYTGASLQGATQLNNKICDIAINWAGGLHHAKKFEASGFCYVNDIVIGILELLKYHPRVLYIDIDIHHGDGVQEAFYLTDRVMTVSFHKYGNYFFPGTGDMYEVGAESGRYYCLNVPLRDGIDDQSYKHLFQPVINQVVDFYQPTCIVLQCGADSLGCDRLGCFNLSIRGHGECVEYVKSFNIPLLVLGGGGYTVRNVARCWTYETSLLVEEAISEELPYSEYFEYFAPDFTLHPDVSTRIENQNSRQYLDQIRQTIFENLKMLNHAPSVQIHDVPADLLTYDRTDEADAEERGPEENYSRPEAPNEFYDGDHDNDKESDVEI

| SMILES | IC50 [1] | IC50 [2] | IC50 [3] | IC50 [4] |
| --- | --- | --- | --- | --- |
| O=C(NO)c1ccc(CN(Cc2cccc(F)c2)S(=O)(=O)c2cc(F)c(F)c(F)c2F)cc1 | 412 nM | 14 nM | 235 nM | > 1000 nM |
| O=C(NO)c1ccc(CN(Cc2ccccn2)S(=O)(=O)c2cc(F)c(F)c(F)c2F)cc1 | 332 nM | 6 nM | 941 nM | 896 nM |
| O=C(NO)c1ccc(CN(Cc2ccncc2)S(=O)(=O)c2c(F)c(F)c(F)c(F)c2F)cc1 | > 1000 nM | 14 nM | > 1000 nM | > 1000 nM |
| CN(C)c1ccc(CN(Cc2ccc(C(=O)NO)cc2)S(=O)(=O)c2c(F)c(F)c(F)c(F)c2F)cc1 | > 1000 nM | 29 nM | > 1000 nM | > 1000 nM |
| O=C(NO)c1ccc(CN(Cc2ccccc2)S(=O)(=O)c2c(F)c(F)c(F)c(F)c2F)cc1 | 150 nM | 9 nM | 122 nM | > 1000 nM |
| O=C(NO)c1ccc(CN(Cc2ccccc2F)S(=O)(=O)c2cc(F)c(F)c(F)c2F)cc1 | 241 nM | 10 nM | 263 nM | > 1000 nM |
| O=C(NO)c1ccc(CNS(=O)(=O)c2c(F)c(F)c(F)c(F)c2F)cc1 | > 1000 nM | – | > 1000 nM | > 1000 nM |
| O=C(CCCCCCC(=O)N/N=C/c1ccc(N(c2ccccc2)c2ccccc2)cc1)NO | – | 400 nM | – | – |
| O=C(NO)c1ccc(CN(Cc2ccccc2)S(=O)(=O)c2cc(F)c(F)c(F)c2F)cc1 | 155 nM | 5 nM | 115 nM | 697 nM |
| O=C(NO)c1ccc(CN(Cc2ccc(F)cc2)S(=O)(=O)c2cc(F)c(F)c(F)c2F)cc1 | 860 nM | 21 nM | > 1000 nM | > 1000 nM |
| O=C(NO)c1ccc(CN(Cc2ccc(F)cc2)S(=O)(=O)c2c(F)c(F)c(F)c(F)c2F)cc1 | 367 nM | 13 nM | 787 nM | > 1000 nM |
| Cc1ccc(CN(Cc2ccc(C(=O)NO)cc2)S(=O)(=O)c2c(F)c(F)c(F)c(F)c2F)cc1 | 101 nM | 6 nM | 73 nM | > 1000 nM |
| CC(C)(C)c1ccc(CN(Cc2ccc(C(=O)NO)cc2)S(=O)(=O)c2c(F)c(F)c(F)c(F)c2F)cc1 | 68 nM | 42 nM | 88 nM | > 1000 nM |
| O=C(NO)c1ccc(CN(Cc2ccc(C(F)(F)F)cc2)S(=O)(=O)c2c(F)c(F)c(F)c(F)c2F)cc1 | > 1000 nM | 45 nM | > 1000 nM | > 1000 nM |
| O=C(NO)c1ccc(CN(Cc2ccncc2)S(=O)(=O)c2cc(F)c(F)c(F)c2F)cc1 | 581 nM | 11 nM | 472 nM | > 1000 nM |
